Results: ChEMBL document CHEMBL1143827, “In vitro activity of 2,4-diamino-6-[2-(phosphonomethoxy)ethoxy]-pyrimidine against multidrug-resistant hepatitis B virus mutants” (Antimicrob Agents Chemother, 2007)

How the values were obtained:
Hepatitis B virus [1] = experiment: Fold resistance, ratio of EC50 for lamivudine-adefovir-resistant HBV with reverse transcriptase L180M/M204V/N236T mutant to EC50 for wild-type HBV; type: functional
Procedure, shortened: (§1)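 Each mutant and its corresponding wild-type strain were transfected into Huh7 cells and treated in parallel with the same drug concentration range, with HBV DNA read by Southern blot. Fold resistance = mutant EC50 / corresponding wild-type EC50. Uses means of at least three independent experiments, each in triplicate.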

Hepatitis B virus [2] = experiment: Fold resistance, ratio of EC50 for lamivudine-resistant HBV with reverse transcriptase L180M/M204V mutant to EC50 for wild-type HBV; type: functional; procedure, shortened: as §1
Hepatitis B virus [3] = experiment: Fold resistance, ratio of lamivudine-resistant HBV with reverse transcriptase L180M/M204V mutant to wild-type HBV genotype E; type: functional; procedure, shortened: as §1
Hepatitis B virus [4] = experiment: Antiviral activity against lamivudine-adefovir-resistant HBV with reverse transcriptase L180M/M204V/N236T mutant assessed as inhibition of replication; type: functional, organism-based
Procedure, shortened: (§2)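 Huh7 cells transiently transfected with plasmids carrying 1.1 genome units of mutant or wild-type HBV under the chicken beta-actin promoter. Drug range was 0 to 100 μM for PMEO-DAPym, lamivudine, adefovir and tenofovir. Intracellular HBV DNA was purified and analysed by Southern blot to give EC50. Values are means of at least three independent experiments, each run in triplicate.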

Hepatitis B virus [5] = experiment: Antiviral activity against lamivudine-adenofir-resistant HBV with reverse transcriptase V173L/L180M/A181V mutant; type: functional, organism-based; procedure, shortened: as §2
Hepatitis B virus [6] = experiment: Fold resistance, ratio of EC50 for adenofir-resistant HBV with reverse transcriptase N236T mutant to EC50 for wild-type HBV; type: functional; procedure, shortened: as §1
Hepatitis B virus [7] = experiment: Antiviral activity against wild type HBV genotype H assessed as inhibition of replication; type: functional, organism-based
Procedure, shortened: (§3)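 Huh7 hepatoma cells were transiently transfected with plasmids carrying 1.1 genome units of wild-type HBV under a chicken beta-actin promoter, then treated with drug across a range starting at 0 μM (up to 100 μM for some drugs). Intracellular HBV DNA was purified and analysed by Southern blot to derive EC50. Values are means of at least three independent experiments, each run in triplicate.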

Hepatitis B virus [8] = experiment: Antiviral activity against wild type HBV genotype E assessed as inhibition of replication; type: functional, organism-based; procedure, shortened: as §3
[9] = Effect on cell viability in human Huh7 cells; type: cell-based, Huh-7
Procedure, shortened: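 Huh7 cells were exposed to drug, and viability was read as neutral red dye uptake. CC50 is the concentration that cut uptake by 50%, given as mean ± SD of three independent experiments run in quadruplicate.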

Hepatitis B virus [10] = experiment: Fold resistance, ratio of Lamivudine -adenofir-resistant with HBV reverse transcriptase V173L/L180M/A181V/M204V mutant to wildtype HBV genotype E; type: functional; procedure, shortened: as §1
Hepatitis B virus [11] = experiment: Antiviral activity against lamivudine-resistant HBV with reverse transcriptase L180M/M204V mutant assessed as inhibition of replication; type: functional, organism-based; procedure, shortened: as §2
Hepatitis B virus [12] = experiment: Fold resistance, ratio of lamivudine-resistant HBV with reverse transcriptase V173L/L180/M204V mutant to wild-type HBV genotype H; type: functional; procedure, shortened: as §1
Hepatitis B virus [13] = experiment: Fold resistance, ratio of Lamivudine -adenofir-resistant with HBV reverse transcriptase V173L/L180M/A181V/N236T mutant to wildtype HBV genotype E; type: functional; procedure, shortened: as §1
Hepatitis B virus [14] = experiment: Fold resistance, ratio of lamivudine -adenofir-resistant with HBV reverse transcriptase V173L/L180M/A181V/M204V/N236T mutant to wild-type HBV genotype E; type: functional; procedure, shortened: as §1
Hepatitis B virus [15] = experiment: Fold resistance, ratio of lamivudine-resistant HBV with reverse transcriptase L180M/A181V mutant to wild-type HBV genotype E; type: functional; procedure, shortened: as §1
Hepatitis B virus [16] = experiment: Fold resistance, ratio of entecavir-resistant HBV with reverse transcriptase L180M/S202G/M204V mutant to wild-type HBV genotype H; type: functional; procedure, shortened: as §1
Hepatitis B virus [17] = experiment: Antiviral activity against lamivudine-resistant HBV with reverse transcriptase L180M/M204V mutant; type: functional, organism-based; procedure, shortened: as §2
Hepatitis B virus [18] = experiment: Antiviral activity against lamivudine-adenofir-resistant HBV with reverse transcriptase V173L/L180M/A181V/N236T mutant; type: functional, organism-based; procedure, shortened: as §2
Hepatitis B virus [19] = experiment: Fold resistance, ratio of Lamivudine -adenofir-resistant HBV with reverse transcriptase V173L/L180M/A181V mutant to wildtype HBV genotype E; type: functional; procedure, shortened: as §1
Hepatitis B virus [20] = experiment: Inhibition of wild type HBV replication in Huh7 cells; type: functional, organism-based; conditions: Huh-7; procedure, shortened: as §3
Hepatitis B virus [21] = experiment: Antiviral activity against entecavir-resistant HBV with reverse transcriptase L180M/S202G/M204V mutant; type: functional, organism-based; procedure, shortened: as §2
Hepatitis B virus [22] = experiment: Antiviral activity against lamivudine-resistant HBV with reverse transcriptase V173L/L180/M204V mutant; type: functional, organism-based; procedure, shortened: as §2
Hepatitis B virus [23] = experiment: Antiviral activity against adenofir-resistant HBV with reverse transcriptase N236T mutant assessed as inhibition of replication; type: functional, organism-based; procedure, shortened: as §2
Hepatitis B virus [24] = experiment: Antiviral activity against Lamivudine -adenofir-resistant HBV with reverse transcriptase V173L/L180M/A181V/M204V/N236T mutant; type: functional, organism-based; procedure, shortened: as §2
Hepatitis B virus [25] = experiment: Antiviral activity against Lamivudine -adenofir-resistant HBV with reverse transcriptase V173L/L180M/A181V/M204V mutant; type: functional, organism-based; procedure, shortened: as §2
Hepatitis B virus [26] = experiment: Antiviral activity against wild type HBV assessed as inhibition of replication; type: functional, organism-based; procedure, shortened: as §3
Hepatitis B virus [27] = experiment: Antiviral activity against lamivudine-resistant HBV with reverse transcriptase L180M/A181V mutant; type: functional, organism-based; procedure, shortened: as §2

Structure (SMILES)	Ratio EC50 (Hepatitis B virus [1])	Ratio EC50 (Hepatitis B virus [2])	Ratio EC50 (Hepatitis B virus [3])	EC50 (Hepatitis B virus [4]) [µM]	EC50 (Hepatitis B virus [5]) [µM]	Ratio EC50 (Hepatitis B virus [6])	EC50 (Hepatitis B virus [7]) [µM]	EC50 (Hepatitis B virus [8]) [µM]	CC50 [9] [µM]	Ratio EC50 (Hepatitis B virus [10])	EC50 (Hepatitis B virus [11]) [µM]	Ratio EC50 (Hepatitis B virus [12])	Ratio EC50 (Hepatitis B virus [13])	Ratio EC50 (Hepatitis B virus [14])	Ratio EC50 (Hepatitis B virus [15])	Ratio EC50 (Hepatitis B virus [16])	EC50 (Hepatitis B virus [17]) [µM]	EC50 (Hepatitis B virus [18]) [µM]	Ratio EC50 (Hepatitis B virus [19])	EC50 (Hepatitis B virus [20]) [µM]	other results
C[C@H](Cn1cnc2c(N)ncnc21)OCP(=O)(O)O [TENOFOVIR ANHYDROUS]	4.4	3.4	1.1	45.5	42	4.5	13.6	25	> 1000	1.8	35.2	1.2	1.1	1.8	1.4	2	27	28	1.6	16	EC50 (Hepatitis B virus [21]): 27 µM; EC50 (Hepatitis B virus [22]): 16 µM; EC50 (Hepatitis B virus [23]): 46 µM; EC50 (Hepatitis B virus [24]): 46 µM; EC50 (Hepatitis B virus [25]): 45 µM; EC50 (Hepatitis B virus [26]): 10.3 µM; EC50 (Hepatitis B virus [27]): 36 µM
C=C1[C@H](CO)[C@@H](O)C[C@@H]1n1cnc2c(=O)[nH]c(N)nc21.O [ENTECAVIR]	6.25	6.25	175	5	2.75	0.88	0.09	0.06	125	>=800	5	43	9	461	28	210	10.5	0.5	50	0.3	EC50 (Hepatitis B virus [21]): 18 µM; EC50 (Hepatitis B virus [22]): 3.7 µM; EC50 (Hepatitis B virus [23]): 0.7 µM; EC50 (Hepatitis B virus [24]): 25.4 µM; EC50 (Hepatitis B virus [25]): ≥ 50 µM; EC50 (Hepatitis B virus [26]): 0.8 µM; EC50 (Hepatitis B virus [27]): 1.5 µM
Nc1cc(OCCOCP(=O)(O)O)nc(N)n1	1.4	1.2	0.9	5.7	24	1.1	4.4	5.6	> 1000	3.2	4.7	0.9	5.1	2.1	4.8	1	5.3	29	4.3	4.9	EC50 (Hepatitis B virus [21]): 4.5 µM; EC50 (Hepatitis B virus [22]): 4.1 µM; EC50 (Hepatitis B virus [23]): 4.5 µM; EC50 (Hepatitis B virus [24]): 12 µM; EC50 (Hepatitis B virus [25]): 18 µM; EC50 (Hepatitis B virus [26]): 4 µM; EC50 (Hepatitis B virus [27]): 27 µM
Nc1ccn([C@@H]2CS[C@H](CO)O2)c(=O)n1 [LAMIVUDINE]	>40	>40	>1000	> 100	100	1.06	0.64	0.1	> 1000	>1000	> 100	>156	>1000	>1000	800	>156	> 100	> 100	1000	1	EC50 (Hepatitis B virus [21]): > 100 µM; EC50 (Hepatitis B virus [22]): > 100 µM; EC50 (Hepatitis B virus [23]): 2.65 µM; EC50 (Hepatitis B virus [24]): > 100 µM; EC50 (Hepatitis B virus [25]): > 100 µM; EC50 (Hepatitis B virus [26]): 2.48 µM; EC50 (Hepatitis B virus [27]): 80 µM
CC(C)(C)C(=O)OCOP(=O)(COCCn1cnc2c(N)ncnc21)OCOC(=O)C(C)(C)C [ADEFOVIR DIPIVOXIL]	6.3	0.98	1.5	100	48	3.2	13.6	10	365	4	15.5	0.7	>10	7.7	2.7	1.1	15	> 100	4.8	13	EC50 (Hepatitis B virus [21]): 15 µM; EC50 (Hepatitis B virus [22]): 9.8 µM; EC50 (Hepatitis B virus [23]): 50.3 µM; EC50 (Hepatitis B virus [24]): 77 µM; EC50 (Hepatitis B virus [25]): 40 µM; EC50 (Hepatitis B virus [26]): 15.8 µM; EC50 (Hepatitis B virus [27]): 27 µM
